Laboratory results taken from ChEMBL document CHEMBL4689842, “EUbOPEN Chemogenomics Library wave 1” (2021).
Several values for one entry are separate records, joined by “and”; a condition that tells them apart may be missing. Equal entries are not always repeated.

Tested on: HEK-293T
Assay: Multiplex assay against HEK293T;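 on Population Tubulin-Different-Phenotype (%): share of the cells with healthy nuclei that show this phenotype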
Type: toxicity, cell-based
Settings: human
Procedure, shortened: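 Per cents of healthy-nucleus cells form the tubulin, mitochondrial-mass and membrane-permeability phenotype values. Live cells were stained at seeding with Hoechst33342, BioTracker Green Microtubule Cytoskeleton Dye, MitoTracker Red and Annexin V Alexa Fluor 680. After compound addition they were imaged on a CQ1 microscope at 37°C and 5% CO2, and CellPathfinder machine-learning gating split them into Hoechst high-intensity objects or normal cells, normal cells into healthy, pyknosed or fragmented nuclei, and pyknosed cells into mitotic or apoptotic.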

[1] = 12 h, 1 µM, compound concentration 1 uM, replicate 1
[2] = 12 h, 1 µM, compound concentration 1 uM, replicate 2
[3] = 12 h, 10 µM, compound concentration 10 uM, replicate 1
[4] = 12 h, 10 µM, compound concentration 10 uM, replicate 2
[5] = 24 h, 1 µM, compound concentration 1 uM, replicate 1
[6] = 24 h, 1 µM, compound concentration 1 uM, replicate 2
[7] = 24 h, 10 µM, compound concentration 10 uM, replicate 1
[8] = 24 h, 10 µM, compound concentration 10 uM, replicate 2
[9] = 48 h, 10 µM, compound concentration 10 uM, replicate 1
[10] = 48 h, 10 µM, compound concentration 10 uM, replicate 2

SMILES: CN1CCN(C(=O)C(C)(C)c2ccc(C(=O)Nc3cn4cc(-c5cc(C(C)(C)C)cc(C(C)(C)C)c5)ccc4n3)cc2)CC1 [T3-CLK-N]
- Population Apoptotic (%) [1]: 14%
- Population Fragmented Nuclei (%) [1]: 15%
- Population Healthy Nuclei (%) [1]: 58%
- Population Hoechst High Intensity Objects (%) [1]: 12%
- Population Membrane Permeable-Phenotype (%) [1]: 5%
- Population Mitochondria Different-Phenotype (%) [1]: 7%
- Population Mitotic Cells (%) [1]: 85%
- Population Normal (%) [1]: 87%
- Population Pyknosed Nuclei (%) [1]: 25%
- Population Tubulin-Different-Phenotype (%) [1]: 9%
- Total Cell Count [1]: 642
- Population Apoptotic (%) [2]: 10%
- Population Fragmented Nuclei (%) [2]: 6%
- Population Healthy Nuclei (%) [2]: 84%
- Population Hoechst High Intensity Objects (%) [2]: 2%
- Population Membrane Permeable-Phenotype (%) [2]: 4%
- Population Mitochondria Different-Phenotype (%) [2]: 13%
- Population Mitotic Cells (%) [2]: 89%
- Population Normal (%) [2]: 97%
- Population Pyknosed Nuclei (%) [2]: 9%
- Population Tubulin-Different-Phenotype (%) [2]: 21%
- Total Cell Count [2]: 1407
- Population Apoptotic (%) [3]: 21%
- Population Fragmented Nuclei (%) [3]: 16%
- Population Healthy Nuclei (%) [3]: 46%
- Population Hoechst High Intensity Objects (%) [3]: 18%
- Population Membrane Permeable-Phenotype (%) [3]: 11%
- Population Mitochondria Different-Phenotype (%) [3]: 13%
- Population Mitotic Cells (%) [3]: 78%
- Population Normal (%) [3]: 81%
- Population Pyknosed Nuclei (%) [3]: 36%
- Population Tubulin-Different-Phenotype (%) [3]: 30%
- Total Cell Count [3]: 631
- Population Apoptotic (%) [4]: 23%
- Population Fragmented Nuclei (%) [4]: 3%
- Population Healthy Nuclei (%) [4]: 80%
- Population Hoechst High Intensity Objects (%) [4]: 4%
- Population Membrane Permeable-Phenotype (%) [4]: 4%
- Population Mitochondria Different-Phenotype (%) [4]: 26%
- Population Mitotic Cells (%) [4]: 76%
- Population Normal (%) [4]: 95%
- Population Pyknosed Nuclei (%) [4]: 15%
- Population Tubulin-Different-Phenotype (%) [4]: 63%
- Total Cell Count [4]: 884
- Population Apoptotic (%) [5]: 16%
- Population Fragmented Nuclei (%) [5]: 12%
- Population Healthy Nuclei (%) [5]: 76%
- Population Hoechst High Intensity Objects (%) [5]: 10%
- Population Membrane Permeable-Phenotype (%) [5]: 14%
- Population Mitochondria Different-Phenotype (%) [5]: 5%
- Population Mitotic Cells (%) [5]: 83%
- Population Normal (%) [5]: 89%
- Population Pyknosed Nuclei (%) [5]: 10%
- Population Tubulin-Different-Phenotype (%) [5]: 19%
- Total Cell Count [5]: 686
- Population Apoptotic (%) [6]: 4%
- Population Fragmented Nuclei (%) [6]: 10%
- Population Healthy Nuclei (%) [6]: 84%
- Population Hoechst High Intensity Objects (%) [6]: 4%
- Population Membrane Permeable-Phenotype (%) [6]: 9%
- Population Mitochondria Different-Phenotype (%) [6]: 8%
- Population Mitotic Cells (%) [6]: 95%
- Population Normal (%) [6]: 95%
- Population Pyknosed Nuclei (%) [6]: 5%
- Population Tubulin-Different-Phenotype (%) [6]: 40%
- Total Cell Count [6]: 1792
- Population Apoptotic (%) [7]: 27%
- Population Fragmented Nuclei (%) [7]: 20%
- Population Healthy Nuclei (%) [7]: 46%
- Population Hoechst High Intensity Objects (%) [7]: 21%
- Population Membrane Permeable-Phenotype (%) [7]: 8%
- Population Mitochondria Different-Phenotype (%) [7]: 23%
- Population Mitotic Cells (%) [7]: 72%
- Population Normal (%) [7]: 78%
- Population Pyknosed Nuclei (%) [7]: 33%
- Population Tubulin-Different-Phenotype (%) [7]: 56%
- Total Cell Count [7]: 614
- Population Apoptotic (%) [8]: 17%
- Population Fragmented Nuclei (%) [8]: 4%
- Population Healthy Nuclei (%) [8]: 88%
- Population Hoechst High Intensity Objects (%) [8]: 3%
- Population Membrane Permeable-Phenotype (%) [8]: 7%
- Population Mitochondria Different-Phenotype (%) [8]: 37%
- Population Mitotic Cells (%) [8]: 82%
- Population Normal (%) [8]: 96%
- Population Pyknosed Nuclei (%) [8]: 6%
- Population Tubulin-Different-Phenotype (%) [8]: 82%
- Total Cell Count [8]: 947

SMILES: CN1CCN(C(=O)C(C)(C)c2ccc(C(=O)Nc3cn4cc(-c5ccncc5)ccc4n3)cc2)CC1 [T3-CLK]
- Population Hoechst High Intensity Objects (%) [3]: 16% and 14% and 10%
- Population Membrane Permeable-Phenotype (%) [3]: 6% and 17%
- Population Normal (%) [3]: 83% and 85% and 89%
- Population Pyknosed Nuclei (%) [3]: 24% and 27%
- Population Fragmented Nuclei (%) [4]: 4% and 3% and 6%
- Population Hoechst High Intensity Objects (%) [4]: 7% and 4%
- Population Membrane Permeable-Phenotype (%) [4]: 10% and 5%
- Population Mitotic Cells (%) [4]: 49% and 79% and 91%
- Population Normal (%) [4]: 92% and 95%
- Population Tubulin-Different-Phenotype (%) [4]: 89% and 85% and 39%
- Population Fragmented Nuclei (%) [7]: 15% and 17% and 6%
- Population Hoechst High Intensity Objects (%) [7]: 18% and 17% and 6%
- Population Membrane Permeable-Phenotype (%) [7]: 9% and 11% and 13%
- Population Normal (%) [7]: 81% and 82% and 93%
- Population Tubulin-Different-Phenotype (%) [7]: 100% and 76% and 34%
- Population Fragmented Nuclei (%) [8]: 4% and 7%
- Population Membrane Permeable-Phenotype (%) [8]: 14% and 16% and 8%
- Population Normal (%) [8]: 91% and 97% and 94%
- Population Tubulin-Different-Phenotype (%) [8]: 91% and 70% and 94%
- Population Apoptotic (%) [9]: 92%
- Population Fragmented Nuclei (%) [9]: 19%
- Population Healthy Nuclei (%) [9]: 10%
- Population Hoechst High Intensity Objects (%) [9]: 18%
- Population Membrane Permeable-Phenotype (%) [9]: 0%
- Population Mitochondria Different-Phenotype (%) [9]: 94%
- Population Mitotic Cells (%) [9]: 7%
- Population Normal (%) [9]: 81%
- Population Pyknosed Nuclei (%) [9]: 70%
- Population Tubulin-Different-Phenotype (%) [9]: 77%
- Total Cell Count [9]: 216
- Population Apoptotic (%) [10]: 91%
- Population Fragmented Nuclei (%) [10]: 7%
- Population Healthy Nuclei (%) [10]: 17%
- Population Hoechst High Intensity Objects (%) [10]: 4%
- Population Membrane Permeable-Phenotype (%) [10]: 12%
- Population Mitochondria Different-Phenotype (%) [10]: 79%
- Population Mitotic Cells (%) [10]: 8%
- Population Normal (%) [10]: 95%
- Population Pyknosed Nuclei (%) [10]: 75%
- Population Tubulin-Different-Phenotype (%) [10]: 87%
- Total Cell Count [10]: 142
